Measurements from ChEMBL document CHEMBL2417509, “Synthesis and biological evaluation of prodigiosene conjugates of porphyrin, estrone and 4-hydroxytamoxifen” (2013).
The source made the active and inactive calls. The rule behind the calls is not given here.

Tested on: MDA-MB-231
Experiment: Cytotoxicity against human ER negative MDA-MB-231 cells assessed as cell viability at 1 uM after 72 hrs by MTT assay
Type: functional, cell-based
Outline: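 Lines kept in DMEM with 10% fetal bovine serum and 1% penicillin/streptomycin at 37 °C, 5% CO2. Compound applied at 1 µM for 72 h, then standard MTT reduction read-out. Viability given as mean percentage of formazan formed by treated cells relative to mock-treated cells (0.1% DMSO). Run in quadruplicate, standard error, Student's t-test.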

COc1cc(-c2ccc[nH]2)[nH]c1/C=C1\N=C(C)C(C(=O)CCC(=O)Oc2ccc3c(c2)CC[C@@H]2[C@@H]3CC[C@]3(C)C(=O)CC[C@@H]23)=C1C
Activity: Active
